Key:
human ACE = human ACE (Homo sapiens, UniProt P12821); experiment: Inhibition of recombinant human ACE, fluorescence assay; assay type: biochemical; conditions: ratio of Ki Apps ACE/ACE2
Procedure, shortened: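 Buffer: 50 mM Hepes, 300 mM NaCl, 300 μM CHAPS, 1 μM Zn(OAc)2, 100 μM TCEP, pH 7.5. Thiols were diluted from 10 mM stocks in 50% aqueous acetonitrile and pre-incubated before substrate addition. Values are means of ≥2 assays.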

human NEP = human NEP (Homo sapiens, UniProt P08473); experiment: Inhibition of recombinant human NEP, fluorescence assay; assay type: biochemical; conditions: ratio of Ki Apps NEP/ACE2
Sequence of human NEP (P08473 whole entry): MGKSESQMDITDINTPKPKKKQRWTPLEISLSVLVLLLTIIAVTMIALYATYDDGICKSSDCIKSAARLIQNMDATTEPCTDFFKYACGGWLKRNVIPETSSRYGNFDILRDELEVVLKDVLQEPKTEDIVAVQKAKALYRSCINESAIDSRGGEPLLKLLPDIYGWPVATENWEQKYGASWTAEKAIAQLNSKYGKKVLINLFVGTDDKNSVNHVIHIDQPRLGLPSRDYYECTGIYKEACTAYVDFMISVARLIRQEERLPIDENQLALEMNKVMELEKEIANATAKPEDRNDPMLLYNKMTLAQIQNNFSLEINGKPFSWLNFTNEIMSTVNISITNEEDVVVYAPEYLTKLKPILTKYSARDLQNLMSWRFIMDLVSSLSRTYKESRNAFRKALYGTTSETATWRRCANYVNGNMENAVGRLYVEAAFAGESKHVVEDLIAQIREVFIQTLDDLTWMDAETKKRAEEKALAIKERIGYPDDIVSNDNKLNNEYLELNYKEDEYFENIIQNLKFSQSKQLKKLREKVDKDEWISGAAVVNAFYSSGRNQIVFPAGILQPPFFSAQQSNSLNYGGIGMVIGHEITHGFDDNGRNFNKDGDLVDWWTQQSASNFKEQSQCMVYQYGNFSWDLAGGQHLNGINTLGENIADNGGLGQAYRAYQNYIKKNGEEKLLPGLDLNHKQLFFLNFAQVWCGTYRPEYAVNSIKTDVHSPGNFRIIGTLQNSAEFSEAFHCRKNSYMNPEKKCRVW
Procedure, shortened: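 Fluorescence protease assays, both in 50 mM Hepes pH 7.5 with 1 μM Zn(OAc)2, 100 μM TCEP, 300 μM CHAPS and 300 mM NaCl. NEP: recombinant human enzyme (0.15 nM) with 2 μM FAM-[…]TAMRA)-NH2. ACE2: recombinant human enzyme (0.4 nM) with 30 μM MCA-Tyr-Val-Ala-Asp-Ala-Pro-Lys(DNP)-OH. Compound was pre-incubated before substrate. Ki App is the mean of ≥2 assays; the NEP/ACE2 ratio gives selectivity.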

human CpA = target: T1, human CpA (Homo sapiens, UniProt P15085); experiment: Inhibition of recombinant human CpA, fluorescence assay; assay type: biochemical; conditions: for selectivity for ACE2 versus CpA: ratio of Ki Apps CpA/ACE2; for more potent inhibition of CpA relative to 1a: compared with 1a
T1 sequence (P15085 111-419): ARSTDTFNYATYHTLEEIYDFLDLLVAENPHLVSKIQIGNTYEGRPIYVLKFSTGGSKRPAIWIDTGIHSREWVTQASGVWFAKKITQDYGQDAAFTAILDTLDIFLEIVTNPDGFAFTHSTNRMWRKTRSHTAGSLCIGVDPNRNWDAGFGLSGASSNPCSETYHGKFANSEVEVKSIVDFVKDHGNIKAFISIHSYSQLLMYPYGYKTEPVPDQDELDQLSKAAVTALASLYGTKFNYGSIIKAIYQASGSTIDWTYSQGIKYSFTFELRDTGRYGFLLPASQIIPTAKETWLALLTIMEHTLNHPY
Procedure, shortened: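 Recombinant human CpA (37 nM) was run with 30 μM Abz-Gly-Gly-Nph-OH, and recombinant human ACE2 (0.4 nM) with 30 μM MCA-Tyr-Val-Ala-Asp-Ala-Pro-Lys(DNP)-OH. Both used 50 mM Hepes pH 7.5, 1 μM Zn(OAc)2, 100 μM TCEP, 300 μM CHAPS and 300 mM NaCl. Compound was pre-incubated before substrate; read-out was fluorescence. Ki App is the mean of ≥2 assays; selectivity is the CpA/ACE2 Ki App ratio.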

ACE2 = conditions: read-out: ACE2 IC50; reversible inhibitor; cited from earlier work

Sequence of human ACE (P12821 30-1306): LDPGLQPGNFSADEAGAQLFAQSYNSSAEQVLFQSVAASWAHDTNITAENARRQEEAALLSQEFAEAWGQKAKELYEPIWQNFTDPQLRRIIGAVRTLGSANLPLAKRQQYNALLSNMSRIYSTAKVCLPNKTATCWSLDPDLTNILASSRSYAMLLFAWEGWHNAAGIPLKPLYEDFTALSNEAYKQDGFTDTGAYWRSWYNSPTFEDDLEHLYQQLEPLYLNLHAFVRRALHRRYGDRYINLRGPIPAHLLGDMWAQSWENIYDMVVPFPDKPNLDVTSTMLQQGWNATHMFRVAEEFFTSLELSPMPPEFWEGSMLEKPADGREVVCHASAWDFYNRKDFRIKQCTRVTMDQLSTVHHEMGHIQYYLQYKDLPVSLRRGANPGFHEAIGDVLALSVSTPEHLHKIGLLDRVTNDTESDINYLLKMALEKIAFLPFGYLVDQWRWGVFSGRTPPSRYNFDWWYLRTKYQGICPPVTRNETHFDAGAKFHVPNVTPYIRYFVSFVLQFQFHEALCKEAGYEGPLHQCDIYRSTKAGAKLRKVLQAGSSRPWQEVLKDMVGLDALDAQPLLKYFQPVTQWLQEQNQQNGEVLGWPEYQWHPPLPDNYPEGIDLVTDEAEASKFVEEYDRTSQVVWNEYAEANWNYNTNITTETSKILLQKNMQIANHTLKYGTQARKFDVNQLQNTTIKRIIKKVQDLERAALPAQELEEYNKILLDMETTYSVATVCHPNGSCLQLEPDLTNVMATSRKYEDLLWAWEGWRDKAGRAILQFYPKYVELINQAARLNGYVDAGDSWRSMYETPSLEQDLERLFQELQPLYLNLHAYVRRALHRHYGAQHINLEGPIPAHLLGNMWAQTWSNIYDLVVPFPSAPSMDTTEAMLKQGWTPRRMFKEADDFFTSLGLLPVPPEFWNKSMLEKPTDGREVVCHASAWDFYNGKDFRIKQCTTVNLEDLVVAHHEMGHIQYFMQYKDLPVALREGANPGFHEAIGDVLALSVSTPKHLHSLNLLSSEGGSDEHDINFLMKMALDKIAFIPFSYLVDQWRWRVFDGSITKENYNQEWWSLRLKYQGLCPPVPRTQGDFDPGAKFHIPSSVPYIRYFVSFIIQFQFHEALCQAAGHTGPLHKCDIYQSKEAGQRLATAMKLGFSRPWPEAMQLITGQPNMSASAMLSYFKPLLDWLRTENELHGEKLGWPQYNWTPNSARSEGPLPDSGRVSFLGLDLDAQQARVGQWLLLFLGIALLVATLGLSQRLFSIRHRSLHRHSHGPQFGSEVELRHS

Compound | selectivity for ACE2 versus ACE (human ACE) [fold] | selectivity for ACE2 versus NEP (human NEP) [fold] | selectivity for ACE2 versus CpA (human CpA) [fold] | more potent inhibition of CpA relative to 1a (human CpA) [fold] | IC50 (ACE2) [nM]
CC[C@@H](C)[C@H](S)C(=O)N[C@@H](Cc1cccc(Oc2ccccc2)c1)C(=O)O [1k, N-[(2S,3R)-2-Mercapto-3-methylpentanoyl]-3-(phenyloxy)-L-phenylalanine] | > 100 | 14 | > 100 |  | 
CC[C@@H](C)[C@H](S)C(=O)N[C@@H](Cc1ccc(OCc2ccc(F)c(F)c2)cc1)C(=O)O [1r, O-[(3,4-Difluorophenyl)methyl]-N-[(2S,3R)-2-mercapto-3-methylpentanoyl]-L-tyrosine] | > 750 | > 750 | > 750 |  | 
CC[C@@H](C)[C@H](S)C(=O)N[C@@H](Cc1ccccc1)C(=O)O [1d, N-[(2S,3R)-2-Mercapto-3-methylpentanoyl]-L-phenylalanine] |  |  |  | > 10 | 
CC[C@@H](C)[C@H](S)C(=O)N[C@@H](Cc1ccccc1Oc1ccccc1)C(=O)O [1j, N-[(2S,3R)-2-Mercapto-3-methylpentanoyl]-2-(phenyloxy)-L-phenylalanine] | > 100 |  | > 100 |  | 
CC[C@@H](C)[C@H](S)C(=O)N[C@@H](Cc1cccc2ccccc12)C(=O)O [1f, N-[(2S,3R)-2-Mercapto-3-methylpentanoyl]-3-(1-naphthalenyl)-L-alanine] | > 100 |  | > 100 |  | 
CC[C@@H](C)[C@H](S)C(=O)N[C@@H](Cc1ccc(Oc2ccccc2)cc1)C(=O)O [1l, N-[(2S,3R)-2-Mercapto-3-methylpentanoyl]-O-phenyl-L-tyrosine] | > 100 | 5 | > 100 |  | 
CC(C)C[C@H](N[C@@H](Cc1cncn1Cc1cc(Cl)cc(Cl)c1)C(=O)O)C(=O)O [MLN-4760] |  |  |  |  | 0.44
CC[C@@H](C)[C@H](S)C(=O)N[C@@H](Cc1ccc(O)cc1)C(=O)O [1e, N-[(2S,3R)-2-Mercapto-3-methylpentanoyl]-L-tyrosine] |  |  |  | > 10 | 
CC[C@@H](C)[C@H](S)C(=O)N[C@@H](Cc1ccc2ccccc2c1)C(=O)O [1g, N-[(2S,3R)-2-Mercapto-3-methylpentanoyl]-3-(2-naphthalenyl)-L-alanine] | > 100 |  | > 100 |  | 
